Laboratory results published in ChEMBL document CHEMBL1140925, “Nuclear factor-kappaB mediated inhibition of cytokine production by imidazoline scaffolds” (J Med Chem, 2009).

Columns and labels:
HeLa [1] = assay: Cell cycle arrest in TNF-alpha-stimulated human HeLa cells transfected with NFkappaB-Luc assessed as accumulation at diploid G2 phase at 20 uM after 8 hrs by propidium iodide-based flow cytometry; type: functional
Summary of the method: (§1)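 HeLa NF-κB-luc cells (stable, hygromycin-selected) were treated with vehicle (1% DMSO) or compound at 40–0.2 µM final for 8 h at 37 °C, 5% CO2. Adherent cells were trypsinized, resuspended in PBS/50% FBS, fixed overnight in 70% ice-cold ethanol and washed with cold PBS/10% FBS, then analysed for cell cycle by flow cytometry.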

HeLa [2] = assay: Cell cycle arrest in human HeLa cells transfected with NFkappaB-Luc assessed as accumulation at G2/G1 phase at 20 uM after 8 hrs by propidium iodide-based flow cytometry; type: functional; summary of the method: as §1
[3] = Cytotoxicity against human whole blood lymphocytes assessed as survival cell count in millions at 3 uM by trypan blue staining based hemocytometer
HeLa [4] = assay: Effect on cell cycle arrest in TNF-alpha-stimulated human HeLa cells assessed as cell aggregate level at 10 uM after 8 hrs by propidium iodide-based flow cytometry; type: functional
HeLa [5] = assay: Effect on cell cycle arrest in TNF-alpha-stimulated human HeLa cells assessed as cell debris level at 5 uM after 8 hrs by propidium iodide-based flow cytometry; type: functional
HeLa [6] = assay: Effect on cell cycle arrest in TNF-alpha-stimulated human HeLa cells assessed as cell aggregate level at 0.05 uM after 8 hrs by propidium iodide-based flow cytometry; type: functional
[7] = Inhibition of TNF-alpha-induced NF-kappaB-mediated transcription expressed in human HeLa cells preincubated for 30 mins before addition of TNFalpha measured after 8 hrs by luciferase reporter gene assay; type: cell-based
Summary of the method: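 HeLa/NF-κB-luc cells (5.0 × 10⁵ cells/mL) were grown 24 h, then switched to serum-free DMEM. They were pretreated 30 min at 37 °C with 0.05–20 µM imidazoline (1% DMSO vehicle), then stimulated with 25 ng/mL TNF-α for 8 h. Steady-Glo luminescence was normalized to TNF-α activation, and EC50 was taken from a variable-slope sigmoidal fit. Values are the mean of two independent experiments.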

HeLa [8] = assay: Cell cycle arrest in TNF-alpha-stimulated human HeLa cells transfected with NFkappaB-Luc assessed as accumulation at diploid stage at 0.5 uM after 8 hrs by propidium iodide-based flow cytometry; type: functional; summary of the method: as §1

## CCOC(=O)[C@]1(c2ccccc2)N=C(c2ccccc2)N(Cc2ccccc2)[C@@H]1c1ccccc1 (racemic)
HeLa [1]
  Activity: 14.75%
HeLa [2]
  Ratio: 1.9
[3]
  Activity: 1.7 mL⁻¹
HeLa [4]
  Activity: 0%
HeLa [5]
  Activity: 2.7%
HeLa [6]
  Activity: 0%
[7]
  EC50: 2500 nM
HeLa [8]
  Activity: 100%
